One experiment deals with CV-A16. The experiment can be described thus: Plaque reduction assay, CV-A16. In kind it is cell-based, Coxsackievirus A16. The conditions noted are these: read-out: IC50 against CV-A16 in plaque reduction assay. Put shortly:
(§1)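 Confluent RD or Vero monolayers were infected with coxsackievirus for 1 h. The inoculum was replaced by DMEM overlay with 1.2% Avicel, 2% FBS and varying test compound concentrations. After 2–3 days, plaques were fixed with 4% formaldehyde, stained with 0.5% crystal violet and counted, and IC50 was calculated. Data are means ± SD.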

Experiment [1] has as its system CV-A10. The experiment can be described thus: Plaque reduction assay, CV-A10 in Vero cells. Format: cell-based, Coxsackievirus A10. The conditions noted are these: read-out: IC50 against CV-A10 in plaque reduction assay. In outline:
as §1
(Plaques are areas of infected cells; plaque reduction assays count them against a control.)

In experiment [2] the test system is CV-A10. Kind of experiment: Plaque reduction assay, CV-A10 in RD cells. Format: cell-based, Coxsackievirus A10. The conditions noted are these: read-out: IC50 against CV-A10 in plaque reduction assay. In outline: as §1
The next experiment concerns CV-A6. The experiment can be described thus: Plaque reduction assay, CV-A6. In kind it is cell-based, Coxsackievirus A6. The conditions noted are these: read-out: IC50 against CV-A6 in plaque reduction assay. Put shortly: as §1
For a further experiment, the system named is CV-A7. Kind of experiment: Plaque reduction assay, CV-A7. Format: cell-based, Coxsackievirus A7. The conditions noted are these: read-out: IC50 against CV-A7 in plaque reduction assay. Put shortly:
as §1

With `CC(C)C[C@H](NC(=O)OCc1ccccc1)C(=O)N[C@@H](CC1CCNC1=O)C(O)S(=O)(=O)O` (some centres unmarked) [GC376], the half-inhibitory concentration (IC50) (as a rule, the concentration needed to halve the response being measured) in the experiment on CV-A16 stood at 180 ± 20 nM; with CV-A10 [1] it was 1690 ± 620 nM; in the experiment with CV-A10 [2] it was 240 ± 40 nM; in the experiment with CV-A6, 220 ± 20 nM; in the experiment with CV-A7 it was 210 ± 50 nM.

For the origin of these results see article PMC10520345 (Current Research in Microbial Sciences, 2023).
